Screening results as filed in PubChem BioAssay.
Compounds with a hit are over-represented: about 1.5% of the library has one in this group of screens.
Wnt bcat act: activates Wnt/beta-catenin signaling in a reporter cell assay. activator, plate reader. AID 743398. activation, % at 9.35 µM. hit rate 1.2% among 300,000; in the data active = activation above about 30%, passing the limit was not always enough; inconclusive = no clear call, values can overlap the other calls;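 also: 0% = neutral control wells and 100% = positive control wells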
PGC1a acetyl inh: modulators of PGC1a acetylation; U2OS PGC1a acetylation, AlphaScreen anti-acetyl-lysine; with virally co-expressed GCN5 acetyltransferase; hit rate 0.17% among 350,000; inhibition, % at 15.6 µM;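 active = every replicate shows inhibition of at least 40%; inconclusive = mean inhibition at least 40% but some replicate below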;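 also: 0% = neutral control wells and 100% = positive control wells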
Cneo AK release: Cryptococcus neoformans lysis via adenylate kinase release; lysis activity, % at 15 µM; C. neoformans lysis, adenylate kinase release luminescence, 4 h; normalised: neutral wells 0, clomiphene wells 100; hit rate 0.2% among 360,000; AID 651654;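 active = mean lysis activity across replicates of at least 80%, whatever share of replicates individually reach that level; inactive = mean lysis activity below 80%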
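Material: C. neoformans cells; Schedule: 4 h static compound exposure, 37 °C, read 1 h post-reagent; Measured by: adenylate kinase release luminescence; Read-out: signal increase indicating cell lysis; Controls: Clomiphene as positive lysis control.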
MITF act: increases MITF-driven TRPM1 promoter luciferase signal. SK-MEL-5 TRPM1-promoter luciferase, 24 h; % of positive control, neutral wells = 0. activation, % at 12.5 µM. hit rate 0.75% among 300,000. AID 588334;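 active = mean activation of at least 80% with every replicate also reaching 80%; inconclusive = mean reaches 80% but some replicate falls short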;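 also: 0% = neutral control wells and 100% = parthenolide positive control wells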
Numbers without * were called inactive; u = inconclusive; x = no result given; ! = a repeat was not active.

SMILES | Wnt bcat act | PGC1a acetyl inh | Cneo AK release | MITF act
C[C@@H]1CCCCO[C@@H](CN(C)S(=O)(=O)c2cccs2)[C@H](C)CN([C@@H](C)CO)C(=O)c2cc(NC(=O)Nc3ccccc3)ccc2O1 | x | -5.1 | -5.6 | x
COc1ccccc1-c1ccc([C@@H]2[C@@H](CO)N3CCCCN(S(=O)(=O)c4cn(C)cn4)C[C@@H]23)cc1 | x | -8.2 | -1.8 | x
C[C@@H]1CN([C@@H](C)CO)S(=O)(=O)c2ccc(C#CC3CC3)cc2O[C@H]1CN(C)Cc1cccc(F)c1 | x | -4.2 | 0.8 | x
COc1cnc(-c2ccccn2)nc1Sc1ccc(C)cc1 | -2.3 | u | x | -5.1
COc1ccc(/C=C/C(=O)c2cc3c(cc2N)OCO3)cc1 | 51.5* | x | x | 56.5
Cc1c(Cl)cccc1NC(=S)NCCc1ccc(F)cc1 | -1.1 | x | 7.2 | 9.3
O=C(Nc1ccc(C2SCCS2)cc1)c1ccccc1 | 48.6* | -3.5 | -0.7 | x
CC(C)NC(=O)Nc1ccc2c(c1)C(=O)N([C@@H](C)CO)C[C@@H](C)[C@H](CN(C)C(=O)CCCN(C)C)OCCCC[C@H](C)O2 | x | -5.0 | x | x
CCC(=O)Nc1ccc2c(c1)OC[C@H](C)N(C(=O)c1ccc(F)cc1)C[C@H](C)[C@@H](OC)CN(C)C2=O | x | 1.0 | x | x
CN1C(=CC=C2C=C(I)C(=O)C(I)=C2)C(C)(C)c2ccccc21 | 1.1 | 3.0 | 3.4 | -4.7
Oc1[nH]c2ccccc2c1C=Nc1ccccc1 | 45.2* | -9.3 | -2.8 | u
C[C@H]1CN([C@@H](C)CO)C(=O)c2cc(NC(=O)c3ccncc3)ccc2O[C@@H]1CN(C)C(=O)Nc1ccc(C(F)(F)F)cc1 | x | 2.3 | -1.1 | x
O=C(NCc1cccs1)c1cc(-c2ccccc2)on1 | x | -25.7 | -5.4 | 99.3*
CCOC(=O)c1c(C)[nH]c(C)c1C(=O)COC(=O)c1cccc(C)c1O | x | -8.9 | 0.8 | 6.6
CCOc1ccc(N2C(=O)c3ccccc3NC2(C)CC)cc1 (configuration not stated) | u | 7.4 | -6.2 | 124.3*
COc1ccc(Nc2ncnc3c2cnn3-c2cccc(C)c2)cc1OC | -2.6 | -8.4 | -0.8 | x
O=C(Nc1cc(-c2ccccc2)[nH]n1)c1ccc(Cl)cc1 | 40.1* | 0.1 | 0.6 | x
CC(=O)c1ccc(OCc2cc(C(=O)N(C)CCOc3ccc(C)cc3)no2)cc1 | -0.3 | 2.3 | -2.7 | 116.0*
CC(C)NC(=O)NCC[C@@H]1CC[C@@H](NC(=O)CN(C)C)[C@@H](CO)O1 | x | 15.8 | 96.7* | x
O=C(C[C@H]1CC[C@H]2[C@@H](COC[C@@H](O)CN2C(=O)Nc2cccc(Cl)c2)O1)NCCCN1CCOCC1 | x | 1.9 | -4.7 | x
C[C@@H]1CCCCO[C@@H](CN(C)Cc2ccncc2)[C@H](C)CN([C@H](C)CO)C(=O)c2cc(NC(=O)Nc3ccc4c(c3)OCO4)ccc2O1 | x | -5.5 | 2.4 | x
Cc1ccc(NC(=S)NC(=O)c2ccc(Br)o2)c(C)c1 | 8.6 | -15.2 | x | 87.6*
Cc1ccnc(N/C=C/C(=O)c2ccc(Br)cc2)c1 | 38.8* | -3.9 | -1.8 | 71.8
CCOc1ccc(-c2c(=O)n(O)c3ccccc3[n+]2[O-])cc1 | 56.1* | -2.6 | -0.5 | 54.3
Fc1ccc(OCc2nc3ccccc3s2)cc1 | 59.3* | x | x | 27.2
SMILES | Wnt bcat act | PGC1a acetyl inh | Cneo AK release | MITF act
Clc1ccc(CSc2snnc2-c2ccccc2)c(Cl)c1 | 38.0* | x | -0.7 | x
Cc1cccc(-n2ncc3c(N4CCC5(CC4)OCCO5)ncnc32)c1 | 15.9 | 3.0 | -0.6 | 73.3
O=C(Nc1ccc(F)cc1)N1CC(=O)N2[C@H](C1)[C@@H](c1ccc(C#CC3CC3)cc1)[C@@H]2CO | x | -6.4 | x | x
O=C(O)COc1ccc(/C=C2/SC(=S)N(Cc3ccccc3)C2=O)cc1 | -1.1 | 71.6* | -0.9 | x
CC(=O)c1ccc(NC(=O)c2sc3nc(C)c(C)c(C)c3c2N)cc1 | 22.2 | 3.3 | 5.2 | 55.1
COc1cccc(C2Nc3ccccc3C(=O)N2c2ccc(F)cc2)c1O (configuration not stated) | 19.0 | -4.1 | -2.5 | 100.8*
COc1cccc(S(=O)(=O)Nc2ccc3c(c2)OC[C@H](C)NC[C@H](C)[C@@H](OC)CN(C)C3=O)c1 | x | 7.0 | x | x
O=c1[nH]c2ccccc2nc1CCc1ccccc1 | 31.4* | -6.1 | x | 78.4
C[C@@H]1CN([C@H](C)CO)C(=O)Cc2cc(NS(C)(=O)=O)ccc2O[C@H]1CN(C)C(=O)Nc1ccc(F)cc1 | x | -7.8 | -3.7 | x
O=C(C[C@H]1CC[C@@H]2[C@H](COC[C@H](O)CN2C(=O)C2CC2)O1)NCc1ccncc1 | x | 0.0 | -5.8 | x
COc1ccc(NC(=O)C(Cl)=C(Cl)Cl)cn1 | -1.1 | -101.0 | x | 16.6
COc1ccc(-c2nnc(SCc3ccccc3)n2N)cc1 | 22.9 | x | -1.8 | 87.5*
CCc1ccc(C(=O)/C=C/c2cnn(C)c2C)s1 | 23.2 | 7.6 | -16.2 | x
C[C@@H]1CN([C@H](C)CO)C(=O)c2cccc(NC(=O)C3CCCCC3)c2O[C@@H]1CN(C)C(=O)Nc1ccc(F)cc1 | x | 2.4 | -0.6 | x
C[C@@H]1CN([C@@H](C)CO)C(=O)c2cc(NC(=O)Nc3ccccc3)ccc2O[C@H]1CN(C)C(=O)Nc1cccc2ccccc12 | x | 2.3 | -0.2 | -8.0
COc1cc2cc(CN(CCc3ccccc3C)C(=S)NCCCN3CCOCC3)c(=O)[nH]c2cc1OC | 50.3* | x | x | 9.7
CNC[C@H]1Oc2cc(C#CC3CCCC3)ccc2S(=O)(=O)N([C@H](C)CO)C[C@H]1C | x | -10.6 | -0.5 | x
Cc1ccc2oc(C(=O)Nc3nnc(C)s3)c(C)c2c1 | 57.5* | 13.5 | -0.1 | 43.6
CC(=O)Nc1nc(-c2ccc3c(c2)CCO3)cs1 | -2.4 | x | x | 39.1
Cc1cccc(CN2C(=O)/C(=C\c3ccc(C(=O)NCCCN4CCN(C)CC4)cc3)Oc3ccccc32)c1 | 0.6 | x | 3.6 | -93.7
COCCn1c(C)cc(C(=O)CSc2ccc3ccccc3n2)c1C | x | -10.8 | -10.7 | 87.0*
COc1cc(/C=C(\C#N)C(=O)Nc2cccc(C(=O)O)c2)ccc1OCc1ccc(Cl)cc1 | 34.5* | 1.2 | -3.2 | 33.5
Cc1ccccc1-c1ccc([C@@H]2[C@H](CO)N3C(=O)CN(C(=O)c4ccncc4)C[C@@H]23)cc1 | x | -1.3 | x | x
O=c1oc2ccccc2nc1/C=C(\O)c1ccccc1 | 39.9* | 4.6 | -2.1 | x
O=[N+]([O-])c1cccc(-c2nnc(-c3ccccc3)o2)c1 | 45.8* | 0.6 | x | 50.9
SMILES | Wnt bcat act | PGC1a acetyl inh | Cneo AK release | MITF act
O=C(Nc1ccc2c(c1)CCC2)c1c(F)cccc1Cl | 16.9 | -2.9 | x | 88.4*
CCOc1cccc(/C=C/c2ccc3cccc(O)c3n2)c1O | 47.9* | x | -5.2 | 20.5
O=C(CSc1nnc(C2CCCCC2)o1)Nc1ccccc1Cl | 21.1 | -10.8 | -0.1 | 109.5*
COc1ccc(/C=C/C(=O)C2C(=O)C=C(C)OC2=O)cc1O (configuration not stated) | 35.2* | 3.9 | 1.7 | -8.8
O=C(N/C=C/c1ccccc1)c1ccccc1 | 41.0* | -7.9 | -5.3 | 109.1*
O=C(NC(=S)N(CCO)Cc1ccccc1)c1ccc(S(=O)(=O)N2CCCC2)cc1 | 45.1* | 6.3 | x | -1.3
CCOC(=O)N/N=C\C=C\c1ccc2c(c1)OCO2 | 49.7* | -19.2 | 0.5 | 72.9
O=C(N/N=C/c1c[nH]c2ccccc12)c1cccs1 | 42.6* | 12.3 | 0.4 | x
